The test system of data set [1] is A549. Briefly: Growth inhibition of human A549 cells after 72 hrs by Cell-Titer Glo assay. It counts as functional. The note with it: A549, 72 h. An outline of the steps: (§1)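 Cells seeded in 384-well plates at 1–3 × 10^3 cells/well and grown 24 h at 37 °C, 5% CO2. Compounds added at final 0.03 nM to 1 μM (10-point), DMSO vehicle at most 0.25%.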
Data set [2] has as its system SK-OV-3. Briefly: Growth inhibition of human SKOV3 cells after 72 hrs by Cell-Titer Glo assay. It counts as functional. The settings on record: SK-OV-3, 72 h. An outline of the steps:
as §1

The subject of data set [3] is Huh-7. Briefly: Growth inhibition of human HuH7 cells after 72 hrs by Cell-Titer Glo assay. The settings on record: Huh-7, 72 h. It counts as functional. In short, it runs like this:
as §1

For data set [4], the system named is 786-0. Briefly: Growth inhibition of human 786-O cells after 72 hrs by Cell-Titer Glo assay. The format is functional. The note with it: 786-0, 72 h. An outline of the steps: as §1
For data set [5], the system named is MKN-74. Briefly: Growth inhibition of human MKN74 cells after 72 hrs by Cell-Titer Glo assay. It counts as functional. The note with it: MKN-74, 72 h. An outline of the steps: as §1
The subject of data set [6] is MCF7. Briefly: Growth inhibition of human MCF7 cells after 72 hrs by Cell-Titer Glo assay. It counts as functional. The settings on record: MCF7, 72 h. In short, it runs like this: as §1
The test system of data set [7] is U-87 MG. Briefly: Growth inhibition of human U87MG cells after 72 hrs by Cell-Titer Glo assay. The format is functional, U-87MG ATCC. In short, it runs like this:
as §1

The nature of data set [8]: Growth inhibition of human HEC6 cells after 72 hrs by Cell-Titer Glo assay. It counts as functional. The note with it: HEC-6, 72 h. In short, it runs like this: as §1
Data set [9] concerns HCT-116. Briefly: Growth inhibition of human HCT116 cells after 72 hrs by Cell-Titer Glo assay. It counts as functional. The note with it: HCT-116, 72 h. An outline of the steps: as §1
Data set [10] deals with BXPC-3. Briefly: Growth inhibition of human BxPC3 cells after 72 hrs by Cell-Titer Glo assay. The format is functional. The note with it: BXPC-3, 72 h. In short, it runs like this: as §1
In data set [11] the test system is HCT-116. Briefly: Cytotoxicity against human HCT116 cells assessed as reduction in cell viability after 48 hrs by WST8 assay. The format is functional, cell-based. The settings on record: HCT-116, 48 h. In short, it runs like this:
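HCT-116 cells grown in RPMI 1640 with 10% FBS and penicillin/streptomycin, plated near-confluent at 5 × 10^3 cells/well and left 24 h at 37 °C, 5% CO2. Compounds (DMSO stocks 0.01–100 μM) added to give final 0.1–1000 nM, 1% DMSO vehicle. After 48 h, WST-8 added for 2 h, absorbance read at 450 nm (reference 595 nm), vehicle taken as 100%. IC50 by probit analysis; three independent experiments.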
Background: Tetrazolium dyes change colour on reduction, which living cells bring about.

Data set [12] is described as follows: Drug metabolism in mouse liver microsomes after 35 mins in presence of NADPH by LC-MS/MS analysis. It counts as ADME, microsome. The settings on record: read-out: Drug metabolism. An outline of the steps: (§2)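 Pooled liver microsomes at 0.1 mg/mL protein with 3.25 mmol/L β-NADPH in 125 mmol/L phosphate buffer. Compound at 100 nmol/L, added in CH3CN. Incubated 37 °C for 35 min, stopped with methanol, held at −20 °C for 30 min, then centrifuged. Parent compound loss measured by LC-MS/MS; duplicate incubations.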
In general terms: Liver microsomes are a subcellular fraction often used to study metabolism.

Data set [13] in a line: Drug metabolism in human liver microsomes after 35 mins in presence of NADPH by LC-MS/MS analysis. The note with it: read-out: Drug metabolism. It counts as ADME, microsome. An outline of the steps:
as §2

Each structure is given as a SMILES string.

Here are results for 18 compounds from ChEMBL document CHEMBL4011655, “Conformation-Based Design and Synthesis of Apratoxin A Mimetics Modified at the α,β-Unsaturated Thiazoline Moiety” (J Med Chem, 2017).

With `CO[C@@]12[C@H](COC(N)=O)C3=C(C(=O)C(C)=C(N)C3=O)N1C[C@@H]1N[C@@H]12` [MITOMYCIN], the 50% growth inhibitory concentration (GI50) (as a rule, the concentration at which growth is held to half of that of the control) in [1] is 80 nM; in [2], 100 nM; in data set [3] it was 2000 nM; in data set [4], 210 nM; in data set [5] it was 1700 nM; in data set [6], 2500 nM. For the same compound, the GI50 in [7] was 1800 nM; in data set [8] it was 1400 nM; in [9], 200 nM; in [10] it was 380 nM.
As to `CC[C@H](C)[C@H]1C(=O)N2CCC[C@H]2C(=O)O[C@H](C(C)(C)C)C[C@@H](C)C[C@H](O)[C@H](C)C(=O)N2CCC(CC2)C(=O)N[C@@H](Cc2ccc(OC)cc2)C(=O)N(C)[C@@H](Cc2ccccc2)C(=O)N1C`, the IC50 (commonly the concentration needed to halve the response being measured) in data set [11] came to 1600 nM.
As for `CC[C@H](C)[C@H]1C(=O)N2CCC[C@H]2C(=O)O[C@H](C(C)(C)C)C[C@@H](C)C[C@H](O)[C@H](C)C(=O)NCc2cccc(c2)C(=O)N[C@@H](Cc2ccc(OC)cc2)C(=O)N(C)[C@@H](C)C(=O)N1C`, the IC50 in data set [11] was 820 nM.
Take `CC[C@H](C)[C@H]1C(=O)N2CCC[C@H]2C(=O)O[C@H](C(C)(C)C)C[C@@H](C)C[C@H](O)[C@H](C)C(=O)N(C)Cc2cccc(c2)C(=O)N[C@@H](Cc2ccc(OC)cc2)C(=O)N(C)[C@@H](C)C(=O)N1C`: the IC50 in [11] came out at 220 nM.
Turning to `CC[C@H](C)[C@H]1C(=O)N2CCC[C@H]2C(=O)O[C@H](C(C)(C)C)C[C@@H](C)C[C@H](O)[C@H](C)C(=O)N(C)CCC(=O)N[C@@H](Cc2ccc(OC)cc2)C(=O)N(C)[C@@H](C)C(=O)N1C`, the IC50 in data set [11] was found to be 3100 nM.
Consider `COc1ccc(C[C@@H]2NC(=O)C3CCN(CC3)C(=O)[C@@H](C)[C@@H](O)C[C@H](C)C[C@@H](C(C)(C)C)OC(=O)[C@@H]3CCCN3C(=O)[C@H](C(C)C)N(C)C(=O)[C@H](C)N(C)C2=O)cc1`, for which the IC50 in data set [11] came to 130 nM.
Turning to `CC[C@H](C)[C@H]1C(=O)N2CCC[C@H]2C(=O)O[C@H](C(C)(C)C)C[C@@H](C)C[C@H](O)[C@H](C)C(=O)N2CCC(CC2)C(=O)N[C@@H](Cc2ccc(-c3ccccc3)cc2)C(=O)N(C)[C@@H](C)C(=O)N1C`, the GI50 in data set [1] was 6.3 nM; in data set [2], 18 nM; in [3] it was 6.8 nM; in data set [4], 120 nM; in data set [5], 8 nM; in data set [6], > 1000 nM. Also, the GI50 in data set [7] was 12 nM; in data set [8], 23 nM; in data set [9], 11 nM; in data set [10], 4 nM. Also, the results for the metabolised at 35 min in [12] and in data set [13] were 84% and 85%, respectively. For the same compound, in [11], the IC50 came out at 1.1 nM.
`CC[C@H](C)[C@H]1C(=O)N2CCC[C@H]2C(=O)O[C@H](C(C)(C)C)C[C@@H](C)C[C@H](O)[C@H](C)C(=O)N2CCC(CC2)C(=O)N[C@@H](Cc2ccc(OC)cc2)C(=O)N(C)[C@@H](C)C(=O)N1C`: the IC50 in [11] came to 120 nM.
Same read-out and setting: to `CC[C@H](C)[C@H]1C(=O)N2CCC[C@H]2C(=O)O[C@H](C(C)(C)C)C[C@@H](C)C[C@H](O)[C@H](C)C(=O)NCCCC(=O)N[C@@H](Cc2ccc(OC)cc2)C(=O)N(C)[C@@H](C)C(=O)N1C` belongs 2600 nM.
As to `COc1ccc(C[C@@H]2NC(=O)C3CCN(CC3)C(=O)[C@@H](C)[C@@H](O)C[C@H](C)C[C@@H](C(C)(C)C)OC(=O)[C@@H]3CCCN3C(=O)[C@H](Cc3ccccc3)N(C)C(=O)[C@H](C)N(C)C2=O)cc1`, in [11], the IC50 amounted to 710 nM.
Same read-out and setting: to `CC[C@H](C)[C@H]1C(=O)N2CCC[C@H]2C(=O)O[C@H](C(C)(C)C)C[C@@H](C)C[C@H](O)[C@H](C)C(=O)N2CCC(CC2)C(=O)N[C@@H](Cc2ccc(OC)cc2)C(=O)N(C)[C@@H](CC(C)C)C(=O)N1C` belongs 360 nM.
For the compound `CC[C@H](C)[C@H]1C(=O)N2CCC[C@H]2C(=O)O[C@H](C(C)(C)C)C[C@@H](C)C[C@H](O)[C@H](C)C(=O)N(C)CCCC(=O)N[C@@H](Cc2ccc(OC)cc2)C(=O)N(C)[C@@H](C)C(=O)N1C`, in data set [11], the IC50 was determined as 340 nM.
Regarding `CC[C@H](C)[C@H]1C(=O)N2CCC[C@H]2C(=O)O[C@H](C(C)(C)C)C[C@@H](C)C[C@H](O)[C@H](C)C(=O)N2CCC(CC2)C(=O)N[C@@H](Cc2ccc(OC)cc2)C(=O)N(C)CC(=O)N1C`, in [11], the IC50 was determined as 850 nM.
On the same count and under the same terms, the same measure for `CC[C@H](C)[C@H]1C(=O)N2CCC[C@H]2C(=O)O[C@H](C(C)(C)C)C[C@@H](C)C[C@H](O)[C@H](C)C(=O)NCCC(=O)N[C@@H](Cc2ccc(OC)cc2)C(=O)N(C)[C@@H](C)C(=O)N1C`: 3400 nM.
In the case of `CC[C@H](C)[C@H]1C(=O)N2CCC[C@H]2C(=O)O[C@H](C(C)(C)C)C[C@@H](C)C[C@H](O)[C@H](C)C(=O)N2CCC(CC2)C(=O)N[C@@H](Cc2ccccc2)C(=O)N(C)[C@@H](C)C(=O)N1C`, the IC50 in [11] was 490 nM.
Turning to `CC[C@H](C)[C@H]1C(=O)N2CCC[C@H]2C(=O)O[C@H](C(C)(C)C)C[C@@H](C)C[C@H](O)[C@H](C)C2=N[C@@H](/C=C(\C)C(=O)N[C@@H](Cc3ccc(OC)cc3)C(=O)N(C)[C@@H](C)C(=O)N1C)CS2` [APRATOXIN A], the GI50 was 6.4 nM in [1]; 31 nM in data set [2]; 7.2 nM in data set [3]; 41 nM in data set [4]; 9.7 nM in data set [5]; > 1000 nM in [6]. In addition, the GI50 in data set [7] was determined as 18 nM; in data set [8], 39 nM; in data set [9] it was 11 nM; in [10], 4.9 nM. Moreover, the IC50 in data set [11] worked out at 2.8 nM.
With `COc1ccc(C[C@@H]2NC(=O)C3CCN(CC3)C(=O)[C@@H](C)[C@@H](O)C[C@H](C)C[C@@H](C(C)(C)C)OC(=O)[C@@H]3CCCN3C(=O)[C@H](C)N(C)C(=O)[C@H](C)N(C)C2=O)cc1`, the IC50 in [11] stood at 7500 nM.
For `CC[C@H](C)[C@H]1C(=O)N2CCC[C@H]2C(=O)O[C@H](C(C)(C)C)C[C@@H](C)C[C@H](O)[C@H](C)C(=O)N2CCC(CC2)C(=O)N[C@@H](Cc2ccc(Cl)cc2)C(=O)N(C)[C@@H](C)C(=O)N1C`, the GI50 is 190 nM in [1]; 410 nM in [2]; 180 nM in data set [3]; > 1000 nM in [4]; 200 nM in data set [5]; > 1000 nM in data set [6]. Besides, the GI50 in data set [7] was determined as 320 nM; in data set [8], 480 nM; in [9] it was 210 nM; in data set [10], 80 nM. Also, in [11], the IC50 was 69 nM.
